# Test results as given in ChEMBL document CHEMBL4138196, “Discovery and structure-activity relationship of novel 4-hydroxy-thiazolidine-2-thione derivatives as tumor cell specific pyruvate kinase M2 activators” (Eur J Med Chem, 2018).
# Columns and labels:
# HeLa = test: Antiproliferative activity against human HeLa cells after 48 hrs by MTS assay; type: functional, cell-based
# Procedure, shortened: (§1)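 Cells grown in RPMI 1640 with 9% FBS at 37°C, 5% CO2. 3000-10000 cells/well were left to attach 12 h, then given compound at five concentrations, or DMSO as vehicle control, for 48 h. MTS was added for 3 h at 37°C and absorbance read at 490 nm. IC50 (50% growth inhibition) was taken from triplicate dose-response curves.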
# Pyruvate kinase PKM = Pyruvate kinase PKM (Homo sapiens, UniProt P14618); test: Activation of N-terminal His -tagged human PKM2 expressed in Escherichia coli BL21 using PEP as substrate measured at 30 secs intervals for between 3 and 6 mins by fluorescent pyruvate kinase-lactate dehydrogenase coupled assay
# HCT-116 = test: Antiproliferative activity against human HCT116 cells after 48 hrs by MTS assay; type: functional, cell-based; settings: HCT-116, 48 h; procedure, shortened: as §1
# PC-3 = test: Antiproliferative activity against human PC3 cells after 48 hrs by MTS assay; type: functional, cell-based; settings: PC-3, 48 h; procedure, shortened: as §1
# [1] = Antiproliferative activity against HELF after 48 hrs by MTS assay; parameters: species or system Homo sapiens; procedure, shortened: as §1
# NCI-H1299 = test: Antiproliferative activity against human H1299 cells after 48 hrs by MTS assay; type: functional, cell-based; settings: NCI-H1299, 48 h; procedure, shortened: as §1
# Chain of Pyruvate kinase PKM (P14618 whole entry): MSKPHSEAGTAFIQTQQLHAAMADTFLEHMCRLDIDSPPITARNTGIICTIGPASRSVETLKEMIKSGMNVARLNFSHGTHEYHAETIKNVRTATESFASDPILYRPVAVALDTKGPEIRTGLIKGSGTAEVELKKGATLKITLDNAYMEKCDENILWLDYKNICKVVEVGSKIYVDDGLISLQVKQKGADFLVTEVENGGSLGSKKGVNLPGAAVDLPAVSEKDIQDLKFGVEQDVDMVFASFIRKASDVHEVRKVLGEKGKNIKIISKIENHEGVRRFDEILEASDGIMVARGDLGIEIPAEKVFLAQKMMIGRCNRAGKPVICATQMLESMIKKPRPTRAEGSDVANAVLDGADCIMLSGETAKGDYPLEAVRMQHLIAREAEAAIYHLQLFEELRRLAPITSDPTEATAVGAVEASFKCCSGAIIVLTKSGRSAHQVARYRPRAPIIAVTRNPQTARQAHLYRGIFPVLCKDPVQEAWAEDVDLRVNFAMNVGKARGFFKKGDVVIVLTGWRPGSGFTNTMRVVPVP
IC50 (HeLa),AC50 (Pyruvate kinase PKM),IC50 (HCT-116),IC50 (PC-3),IC50 (NCI-H1299),SMILES,IC50 [1]
550 nM,1750 nM,1280 nM,1280 nM,1810 nM,O=S(=O)(Nc1ccc(C2(O)CSC(=S)N2Cc2cnc3ccccc3c2)cc1)c1ccc2c(c1)OCCO2 (stereo unspecified),–
480 nM,> 20000 nM,4110 nM,2190 nM,1140 nM,O=S(=O)(Nc1ccc(C2(O)CSC(=S)N2Cc2cccnc2)cc1)c1cccc(F)c1 (stereo unspecified),–
940 nM,> 20000 nM,1650 nM,1330 nM,1750 nM,Cc1cc(C)c(S(=O)(=O)Nc2ccc(C3(O)CSC(=S)N3Cc3cccnc3)cc2)c(C)c1 (stereo unspecified),–
550 nM,> 20000 nM,1180 nM,2680 nM,1450 nM,O=S(=O)(Nc1ccc(C2(O)CSC(=S)N2Cc2cccnc2)cc1)c1ccccc1F (stereo unspecified),–
620 nM,> 20000 nM,1040 nM,2160 nM,1280 nM,O=S(=O)(Nc1ccc(C2(O)CSC(=S)N2CCc2cccnc2)cc1)c1ccc2c(c1)OCCO2 (stereo unspecified),–
> 20000 nM,> 20000 nM,> 20000 nM,> 20000 nM,> 20000 nM,O=S(=O)(Nc1ccc(-c2csc(=S)n2Cc2cccnc2)cc1)c1cccc2cccnc12,–
780 nM,> 20000 nM,1840 nM,1950 nM,2120 nM,O=C1COc2ccc(S(=O)(=O)Nc3ccc(C4(O)CSC(=S)N4Cc4cccnc4)cc3)cc2N1 (stereo unspecified),–
510 nM,17600 nM,920 nM,1350 nM,1020 nM,CS(=O)(=O)c1cccc(-c2ccc(CN3C(=S)SCC3(O)c3ccc(NS(=O)(=O)c4ccc5c(c4)OCCO5)cc3)cn2)c1 (stereo unspecified),–
840 nM,520 nM,2110 nM,2350 nM,2430 nM,O=S(=O)(Nc1ccc(C2(O)CSC(=S)N2Cc2cccnc2)cc1)c1cccc2cccnc12 (stereo unspecified),–
260 nM,> 20000 nM,2720 nM,1310 nM,1220 nM,O=[N+]([O-])c1ccc(S(=O)(=O)Nc2ccc(C3(O)CSC(=S)N3Cc3cccnc3)cc2)cc1 (stereo unspecified),–
570 nM,> 20000 nM,3500 nM,1400 nM,1310 nM,O=S(=O)(Nc1ccc(C2(O)CSC(=S)N2Cc2cccnc2)cc1)c1ccc(F)cc1 (stereo unspecified),–
610 nM,> 20000 nM,2300 nM,3870 nM,1750 nM,O=[N+]([O-])c1ccccc1S(=O)(=O)Nc1ccc(C2(O)CSC(=S)N2Cc2cccnc2)cc1 (stereo unspecified),–
1330 nM,> 20000 nM,3450 nM,8620 nM,1240 nM,O=S(=O)(Nc1ccc(C2(O)CSC(=S)N2Cc2cccnc2)cc1)c1ccccc1N1CCOCC1 (stereo unspecified),–
1140 nM,6250 nM,1730 nM,1110 nM,1680 nM,Cc1cccc(S(=O)(=O)Nc2ccc(C3(O)CSC(=S)N3Cc3cccnc3)cc2)c1 (stereo unspecified),–

# Second part, the compound before the results:
SMILES,IC50 (HeLa),AC50 (Pyruvate kinase PKM),IC50 (HCT-116),IC50 (PC-3),IC50 (NCI-H1299),IC50 [1]
COc1ccc(S(=O)(=O)Nc2ccc(C3(O)CSC(=S)N3Cc3cccnc3)cc2)cc1 (stereo unspecified),480 nM,4690 nM,1750 nM,1070 nM,960 nM,8630 nM
O=C1CCc2cc(S(=O)(=O)Nc3ccc(C4(O)CSC(=S)N4Cc4cccnc4)cc3)ccc2N1 (stereo unspecified),710 nM,740 nM,1640 nM,4290 nM,1650 nM,–
COc1cccc(S(=O)(=O)Nc2ccc(C3(O)CSC(=S)N3Cc3cccnc3)cc2)c1 (stereo unspecified),590 nM,5950 nM,2620 nM,930 nM,930 nM,6900 nM
O=S(=O)(Nc1ccc(C2(O)CSC(=S)N2Cc2cccnc2)cc1)c1cccc2ccccc12 (stereo unspecified),630 nM,> 20000 nM,2610 nM,1690 nM,1530 nM,–
CS(=O)(=O)Nc1ccc(C2(O)CSC(=S)N2Cc2cccnc2)cc1 (stereo unspecified),860 nM,> 20000 nM,1560 nM,2200 nM,1250 nM,–
O=c1ccc2cc(S(=O)(=O)Nc3ccc(C4(O)CSC(=S)N4Cc4cccnc4)cc3)ccc2o1 (stereo unspecified),690 nM,> 20000 nM,1410 nM,2400 nM,1650 nM,–
COc1ccc(Cl)cc1S(=O)(=O)Nc1ccc(C2(O)CSC(=S)N2Cc2cccnc2)cc1 (stereo unspecified),1110 nM,> 20000 nM,3690 nM,4510 nM,1620 nM,–
O=S(=O)(Nc1ccc(C2(O)CSC(=S)N2Cc2cccnc2)cc1)c1ccc2ccccc2c1 (stereo unspecified),460 nM,> 20000 nM,1650 nM,1520 nM,810 nM,8050 nM
O=S(=O)(Nc1ccc(C2(O)CSC(=S)N2Cc2cccnc2)cc1)c1ccccc1 (stereo unspecified),450 nM,2960 nM,1700 nM,990 nM,1440 nM,–
O=S(=O)(Cc1ccccc1)Nc1ccc(C2(O)CSC(=S)N2Cc2cccnc2)cc1 (stereo unspecified),1260 nM,7240 nM,3320 nM,2440 nM,1550 nM,–
CC(=O)O[C@H]1C(=O)[C@@]2(C)[C@H]([C@H](OC(=O)c3ccccc3)[C@]3(O)C[C@H](OC(=O)[C@H](O)[C@@H](NC(=O)c4ccccc4)c4ccccc4)C(C)=C1C3(C)C)[C@]1(OC(C)=O)CO[C@@H]1C[C@@H]2O [PACLITAXEL],–,–,1370 nM,4570 nM,7830 nM,–
CN(c1ccc(C2(O)CSC(=S)N2Cc2cccnc2)cc1)S(=O)(=O)c1cccc2cccnc12 (stereo unspecified),930 nM,> 20000 nM,2320 nM,6150 nM,2470 nM,–
O=S(=O)(Nc1ccc(C2(O)CSC(=S)N2Cc2cccnc2)cc1)c1c[nH]c2ncccc12 (stereo unspecified),760 nM,1410 nM,1550 nM,1260 nM,2000 nM,–
O=S(=O)(Nc1ccc(C2(O)CSC(=S)N2Cc2cccnc2)cc1)c1ccccc1-c1ccccc1 (stereo unspecified),1100 nM,> 20000 nM,6110 nM,2810 nM,2700 nM,–
N#Cc1ccc(S(=O)(=O)Nc2ccc(C3(O)CSC(=S)N3Cc3cccnc3)cc2)cc1 (stereo unspecified),770 nM,> 20000 nM,1800 nM,4110 nM,1470 nM,–
Cc1ccc(S(=O)(=O)Nc2ccc(C3(O)CSC(=S)N3Cc3cccnc3)cc2)cc1 (stereo unspecified),440 nM,> 20000 nM,2180 nM,940 nM,1200 nM,–
O=[N+]([O-])c1cccc(-c2ccccc2S(=O)(=O)Nc2ccc(C3(O)CSC(=S)N3Cc3cccnc3)cc2)c1 (stereo unspecified),1400 nM,> 20000 nM,3890 nM,3260 nM,2960 nM,–
Cc1ccccc1S(=O)(=O)Nc1ccc(C2(O)CSC(=S)N2Cc2cccnc2)cc1 (stereo unspecified),550 nM,1190 nM,2410 nM,1580 nM,1630 nM,–
O=S(=O)(Nc1ccc(C2(O)CSC(=S)N2Cc2cccnc2)cc1)c1cccs1 (stereo unspecified),420 nM,1470 nM,1440 nM,1250 nM,1230 nM,–
O=S(=O)(Nc1ccc(C2(O)CSC(=S)N2Cc2cnccn2)cc1)c1ccc2c(c1)OCCO2 (stereo unspecified),550 nM,2150 nM,850 nM,920 nM,1720 nM,–
